# Results: ChEMBL document CHEMBL1125496, “New potent mitomycin derivatives: synthesis and antitumor activity of 7,7-(ethylenedioxy)mitomycins” (J Med Chem, 1992)
# What was measured:
# HeLa [1] = experiment: In vitro anticellular activity against HeLa cells.; type: functional, cell-based, Homo sapiens
# Outline: (§1)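 HeLa S3 cells seeded on day 0, then exposed to drug for 1 h on day 1. Anticellular activity determined by a previously described method and reported as 1 h IC50 in μM.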
# Mus musculus [2] = experiment: In vivo antitumor activity against P388 leukemia cells (ip)in mice and maximal increase in life span calculated as (T/C-1)*100 at the optimal dose of 2.5 mg/kg (%ILS max of mitomycin C at the optimal dose of 4.0 mg/kg).; type: functional
# Mus musculus [3] = experiment: In vivo antitumor activity against P388 leukemia cells (ip)in mice and maximal increase in life span calculated as (T/C-1)*100 at the optimal dose of 5 mg/kg (%ILS max of mitomycin C at the optimal dose of 4.0 mg/kg).; type: functional
# Mus musculus [4] = experiment: In vivo antitumor activity against P388 leukemia cells (ip)in mice and maximal increase in life span calculated as (T/C-1)*100 at the optimal dose of 13 mg/kg (%ILS max of mitomycin C at the optimal dose of 6.0 mg/kg).; type: functional
# Mus musculus [5] = experiment: In vivo antitumor activity against P388 leukemia cells (ip)in mice and maximal increase in life span calculated as (T/C-1)*100 at the optimal dose of 3 mg/kg (%ILS max of mitomycin C at the optimal dose of 6.0 mg/kg); type: functional
# Mus musculus [6] = experiment: In vivo antitumor activity against P388 leukemia cells (ip)in mice and maximal increase in life span calculated as (T/C-1)*100 at the optimal dose of 5 mg/kg (%ILS max of mitomycin C at the optimal dose of 6.0 mg/kg).; type: functional
# Mus musculus [7] = experiment: In vivo antitumor activity against P388 leukemia cells (ip)in mice and maximal increase in life span calculated as (T/C-1)*100 at the optimal dose of 3.1 mg/kg (%ILS max of mitomycin C at the optimal dose of 4.0 mg/kg).; type: functional
# Mus musculus [8] = experiment: In vivo antitumor activity against P388 leukemia cells (ip)in mice and maximal increase in life span calculated as (T/C-1)*100 at the optimal dose of 13 mg/kg (%ILS max of mitomycin C at the optimal dose of 4.0 mg/kg).; type: functional
# HeLa [9] = experiment: The compound was tested in vitro for its anticellular activity against HeLa cells.; type: functional, cell-based; conditions: Homo sapiens; outline: as §1
# Mus musculus [10] = experiment: In vivo antitumor activity against P388 leukemia cells (ip)in mice and maximal increase in life span calculated as (T/C-1)*100 at the optimal dose of 0.75 mg/kg (%ILS max of mitomycin C at the optimal dose of 6.0 mg/kg); type: functional
# Mus musculus [11] = experiment: In vivo antitumor activity against P388 leukemia cells (ip)in mice and maximal increase in life span calculated as (T/C-1)*100 at the optimal dose of 0.39 mg/kg (%ILS max of mitomycin C at the optimal dose of 4.0 mg/kg).; type: functional
# Mus musculus [12] = experiment: TIn vivo antitumor activity against P388 leukemia cells (ip)in mice and maximal increase in life span calculated as (T/C-1)*100 at the optimal dose of 5 mg/kg (%ILS max of mitomycin C at the optimal dose of 4.0 mg/kg).; type: functional
# Mus musculus [13] = experiment: In vivo antitumor activity against P388 leukemia cells (ip)in mice and maximal increase in life span calculated as (T/C-1)*100 at the optimal dose of 0.50 mg/kg (%ILS max of mitomycin C at the optimal dose of 6.0 mg/kg); type: functional
# Mus musculus [14] = experiment: In vivo antitumor activity against P388 leukemia cells (ip)in mice and maximal increase in life span calculated as (T/C-1)*100 at the optimal dose of 2.5 mg/kg (%ILS max of mitomycin C at the optimal dose of 6.0 mg/kg).; type: functional
# Mus musculus [15] = experiment: In vivo antitumor activity against P388 leukemia cells (ip)in mice and maximal increase in life span calculated as (T/C-1)*100 at the optimal dose of 4.0-6.0 mg/kg; type: functional
compound,measurement,setting,value
CO[C@@]12[C@H](COC(N)=O)C3=C(C(=O)C(C)C4(OCCO4)C3=O)N1C[C@H]1[C@@H]2N1C (stereo partly specified),IC50,"HeLa [1]; Homo sapiens, HeLa",600 nM
same,ILS max,Mus musculus [2],53%
CC1C(=O)C2=C(C(=O)C13OCCO3)[C@H](COC(N)=O)[C@@]1(O)[C@@H]3[C@H](CN21)N3C (stereo partly specified),IC50,"HeLa [1]; Homo sapiens, HeLa",4400 nM
same,ILS max,Mus musculus [3],73%
CC(=O)OC1=C(C)C2(OCCO2)C(=O)C2=C1N1C[C@H]3[C@H](N3C)[C@]1(O)[C@H]2COC(N)=O (stereo partly specified),IC50,"HeLa [1]; Homo sapiens, HeLa",4400 nM
same,ILS max,Mus musculus [4],71%
CO[C@@]12[C@H](COC(N)=O)C3=C(C(OC(=O)c4ccccc4)=C(C)C4(OCCO4)C3=O)N1C[C@@H]1N[C@@H]12,IC50,"HeLa [1]; Homo sapiens, HeLa",540 nM
same,ILS max,Mus musculus [5],71%
CO[C@@]12[C@H](COC(N)=O)C3=C(C(OC(=O)CCC(C)=O)=C(C)C4(OCCO4)C3=O)N1C[C@@H]1N[C@@H]12,IC50,"HeLa [1]; Homo sapiens, HeLa",590 nM
same,ILS max,Mus musculus [6],80%
COC1=C(C)C2(OCCO2)C(=O)C2=C1N1C[C@@H]3N[C@@H]3[C@]1(OC)[C@@H]2COC(N)=O,IC50,"HeLa [1]; Homo sapiens, HeLa",20000 nM
same,ILS max,Mus musculus [7],41%
CCCCCCCC(=O)OC1=C(C)C2(OCCO2)C(=O)C2=C1N1C[C@@H]3N[C@@H]3[C@]1(OC)[C@@H]2COC(N)=O,IC50,"HeLa [1]; Homo sapiens, HeLa",360 nM
CN1[C@H]2[C@@H]1CN1C3=C(C(=O)C4(OCCO4)C(C)(Cl)C3=O)[C@H](COC(N)=O)[C@@]21O (stereo partly specified),IC50,"HeLa [1]; Homo sapiens, HeLa",50000 nM
same,ILS max,Mus musculus [8],59%
CO[C@@]12[C@H](COC(N)=O)C3=C(C(OC(=O)C(C)(C)C)=C(C)C4(OCCO4)C3=O)N1C[C@@H]1N[C@@H]12,IC50,HeLa [9],8100 nM
CCCCCCCCCCCC(=O)OC1=C(C)C2(OCCO2)C(=O)C2=C1N1C[C@@H]3N[C@@H]3[C@]1(OC)[C@@H]2COC(N)=O,IC50,"HeLa [1]; Homo sapiens, HeLa",94 nM
same,ILS max,Mus musculus [10],67%
CO[C@@]12[C@H](COC(N)=O)C3=C(C(=O)C(C)C4(OCCO4)C3=O)N1C[C@@H]1N[C@@H]12 (stereo partly specified),IC50,"HeLa [1]; Homo sapiens, HeLa",41 nM
same,ILS max,Mus musculus [11],69%
CO[C@]12[C@@H]3[C@H](CN1C1=C(C(=O)C4(OCCO4)C(C)C1=O)[C@@H]2COC(N)=O)N3C (stereo partly specified),IC50,"HeLa [1]; Homo sapiens, HeLa",3100 nM
same,ILS max,Mus musculus [12],80%
CO[C@@]12[C@H](COC(N)=O)C3=C(C(OC(C)=O)=C(C)C4(OCCO4)C3=O)N1C[C@@H]1N[C@@H]12,IC50,"HeLa [1]; Homo sapiens, HeLa",4400 nM
same,ILS max,Mus musculus [13],63%
CCOC(=O)OC1=C(C)C2(OCCO2)C(=O)C2=C1N1C[C@@H]3N[C@@H]3[C@]1(OC)[C@@H]2COC(N)=O,IC50,HeLa [9],870 nM
CO[C@@]12[C@H](COC(N)=O)C3=C(C(=O)C(C)(Cl)C4(OCCO4)C3=O)N1C[C@@H]1N[C@@H]12 (stereo in doubt; 13b),IC50,HeLa [1]; hela,3200 nM
same,ILS max,Mus musculus [14],60%
CO[C@@]12[C@H](COC(N)=O)C3=C(C(=O)C(C)(Cl)C4(OCCO4)C3=O)N1C[C@@H]1N[C@@H]12 (stereo in doubt; 13c),IC50,HeLa [1]; hela,590 nM
same,ILS max,Mus musculus [14],73%
CO[C@@]12[C@H](COC(N)=O)C3=C(C(=O)C(C)=C(N)C3=O)N1C[C@@H]1N[C@@H]12 [MITOMYCIN],IC50,"HeLa [1]; Homo sapiens, HeLa",810 nM
same,ILS max,Mus musculus [15],52%
